Measurements as given in ChEMBL document CHEMBL3102820, “Developing bivalent ligands to target CUG triplet repeats, the causative agent of myotonic dystrophy type 1” (J Med Chem, 2013).
pIC50, pKd: −log10 of the molar value. Calls of active or inactive are those of the source. The calls are words filed in the database; no cut-off is given here.

Experiments:
[1] = Inhibition of biotin-labeled (CUG)12 RNA (unknown origin)-MBNL1 interaction by SPR analysis
In short: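 SPR in 1X PBS with Tween-20 and excess competitor tRNA. Biotinylated (CUG)12 was immobilized on a streptavidin chip and pre-incubated with ligand at varied concentrations to steady-state RU over 150 s. Then 0.65 μM MBNL1 was injected with ligand at the same concentration. Maximum RU at 150 s was converted to % (CUG)12 bound, normalized to the no-ligand value, and fitted for apparent IC50.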

[2] = Binding affinity to 5'-TAMRA-labeled (CUG)6 RNA (unknown origin) by fluorescence titration assay
In short: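 Steady-state fluorescence titration. Ligand was titrated into 5'-TAMRA-(CUG)6 in 1X PBS, and the drop in TAMRA emission was followed. Normalized intensity was plotted against ligand concentration to give a binding isotherm, which was fitted for KD.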

HeLa [3] = experiment: Binding affinity to (CUG)960 RNA (unknown origin) expressed in human HeLa cells coexpressing GFP-tagged MBNL1 assessed as MBNL1 foci dispersion throughout nucleus at Z-plane of cells at 50 uM after 10 hrs by live cell microscopic analysis; assay type: cell-based; details: unidentified
In short: (§1)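 HeLa cells co-transfected with DMPK-CTG960 and GFP-MBNL1 plasmids were grown on a gridded dish so each cell could be relocated by DIC. Ligand was added to 50 μM final. Time-lapse confocal images of GFP-MBNL1 foci and acridine fluorescence were taken before addition and at 3, 6 and 10 h. At 10 h, Z-stacks of 1 μm slices through the whole cell were taken. Untreated cells were imaged the same way.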

HeLa [4] = experiment: Binding affinity to (CUG)960 RNA (unknown origin) expressed in human HeLa cells coexpressing GFP-tagged MBNL1 assessed as MBNL1 foci dispersion throughout nucleus at 50 uM after 3 to 10 hrs by live cell microscopic analysis; assay type: cell-based; in short: as §1
[5] = Drug uptake in human HeLa cell nuclear membrane expressing (CUG)960 RNA coexpressing GFP-tagged MBNL1 at 50 uM after 3 to 10 hrs by live cell microscopic analysis; assay type: ADME, cell membranes; in short: as §1
[6] = Drug uptake in human HeLa cell membrane expressing (CUG)960 RNA coexpressing GFP-tagged MBNL1 at 50 uM after 3 to 10 hrs by live cell microscopic analysis; assay type: ADME, cell-based; in short: as §1
HeLa [7] = experiment: Binding affinity to (CUG)960 RNA (unknown origin) expressed in human HeLa cells assessed as foci dispersion at 20 to 50 uM after 36 hrs by confocal microscopic analysis; assay type: cell-based
In short: (§2)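 HeLa cells, about 120,000 per well on coverslips, were transfected after 1 day with 500 ng DMPK-CTG960 plasmid (CTG0 plasmid for control cells). Ligand was given at 20, 35 or 50 μM for 36 h. Cells were then fixed and foci stained by FISH with Cy3-(CAG)10, with TO-PRO-3 nuclear stain. Confocal excitation was 405 nm (acridine ligand uptake), 555 nm (Cy3) and 639 nm (TO-PRO-3). Over 100 cells were scored for foci; two-tailed Student t test.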

[8] = Drug uptake in nucleus of human HeLa cells expressing (CUG)960 RNA at 35 uM after 36 hrs by confocal microscopic analysis; assay type: ADME, cell-based; in short: as §2
HeLa [9] = experiment: Drug uptake in human HeLa cells expressing (CUG)960 RNA at 35 uM after 36 hrs by confocal microscopic analysis; assay type: ADME, cell-based; in short: as §2
Nucleic Acid [10] = experiment: Binding affinity to (CUG)12 RNA (unknown origin) assessed as change in melting temperature at 1 equiv treated in aqueous solution by thermal denaturation assay; assay type: nucleic-acid assay; details: unidentified
[11] = Cytotoxicity against human HeLa cells assessed as cytotoxicity up to 75 uM after 24 hrs by sulforhodamine B assay
Nucleic Acid [12] = experiment: Binding affinity to (CUG)12 RNA (unknown origin) assessed as change in melting temperature at 1 equiv treated in 5% DMSO by thermal denaturation assay; assay type: nucleic-acid assay
Nucleic Acid [13] = experiment: Binding affinity to (CUG)12 RNA (unknown origin) assessed as change in melting temperature by thermal denaturation assay; assay type: nucleic-acid assay
[14] = Inhibition of (CUG)12 RNA (unknown origin)-MBNL1 interaction after 10 to 15 mins

| SMILES | pIC50 [1] | pKd [2] | Activity (HeLa [7]) | Drug uptake [8] | Drug uptake (HeLa [9]) | further results |
| --- | --- | --- | --- | --- | --- | --- |
| Nc1nc(N)nc(NCCCCNc2c3ccccc3nc3ccc(C(=O)NCCCOCCOCCOCCCNC(=O)c4ccc5nc6ccccc6c(NCCCCNc6nc(N)nc(N)n6)c5c4)cc23)n1 | 4.55 | 4.12 |  |  |  |  |
| Nc1nc(N)nc(NCCCCNc2c3ccccc3nc3c(C(=O)NCCCNCCCNCCCNC(=O)c4cccc5c(NCCCCNc6nc(N)nc(N)n6)c6ccccc6nc45)cccc23)n1 | 5.96 | 6.49 | Active | Active | Active | Activity (HeLa [3]): Active; Activity (HeLa [4]): Active; Drug uptake [5]: Active; Drug uptake [6]: Active; ΔTm (Nucleic Acid [10]): 9.3 °C; cytotoxicity at 24 h [11]: < 20% |
| Nc1nc(N)nc(NCCCCNc2c3ccccc3nc3c(C(=O)NCCNCCNCCNC(=O)c4cccc5c(NCCCCNc6nc(N)nc(N)n6)c6ccccc6nc45)cccc23)n1 | 5.30 | 5.32 | inactive | Not Active | Not Active | ΔTm (Nucleic Acid [10]): 8.4 °C |
| Nc1nc(N)nc(NCCCCNc2c3ccccc3nc3c(C(=O)NCCOCCOCCOCCOCCOCCNC(=O)c4cccc5c(NCCCCNc6nc(N)nc(N)n6)c6ccccc6nc45)cccc23)n1 | 4.43 |  |  |  |  | ΔTm (Nucleic Acid [12]): 1.8 °C |
| CC(=O)NCCCNCCCNCCCNC(=O)c1cccc2c(NCCCCNc3nc(N)nc(N)n3)c3ccccc3nc12 | 4.82 |  |  |  |  | ΔTm (Nucleic Acid [13]): 2.5 °C |
| COc1ccc2nc3cc(Cl)ccc3c(NCCCCNc3nc(N)nc(N)n3)c2c1 |  |  |  |  |  | pIC50 [14]: 4.34 |
| CNC(=O)c1ccc2nc3ccccc3c(NCCCCNc3nc(N)nc(N)n3)c2c1 | 3.53 | 4.18 | inactive | Not Active | Not Active | ΔTm (Nucleic Acid [12]): 1.8 °C; cytotoxicity at 24 h [11]: < 20% |
| Nc1nc(N)nc(NCCCCNc2c3ccccc3nc3ccc(C(=O)NCCOCCOCCOCCOCCOCCNC(=O)c4ccc5nc6ccccc6c(NCCCCNc6nc(N)nc(N)n6)c5c4)cc23)n1 | 4.37 |  |  |  |  |  |
| Nc1nc(N)nc(NCCCCNc2c3ccccc3nc3c(C(=O)NCCNCCNCCNCCNC(=O)c4cccc5c(NCCCCNc6nc(N)nc(N)n6)c6ccccc6nc45)cccc23)n1 | 5.22 | 5.42 |  |  |  | ΔTm (Nucleic Acid [10]): 9.6 °C |
| Nc1nc(N)nc(NCCCCNc2c3ccccc3nc3ccc(C(=O)NCCCNCCCCCCCCNCCCNC(=O)c4ccc5nc6ccccc6c(NCCCCNc6nc(N)nc(N)n6)c5c4)cc23)n1 |  |  | inactive | Active | Active |  |
| Nc1nc(N)nc(NCCCCNc2c3ccccc3nc3ccc(C(=O)NCCOCCOCCNC(=O)c4ccc5nc6ccccc6c(NCCCCNc6nc(N)nc(N)n6)c5c4)cc23)n1 | 4.74 | 4.64 |  |  |  | ΔTm (Nucleic Acid [12]): 2.7 °C |
